High-throughput results as filed in PubChem.
This is a sample that favours compounds with a hit; in the whole collection about 3.1% have one here.
KCNK3 block: human KCNK3 channel inhibitors, primary screen, CHO cells, FluxOR thallium flux, B-score; Potassium channel subfamily K member 3 (Homo sapiens), O14649; FluxOR fluorescence; hits give low values; B-score at 10 µM; 0.84% of 340,000 active;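 active means B-score under library mean minus 4 SD, starting fluorescence ratio at most library mean plus 5 SD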;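 further: more negative B-score means stronger inhibition of thallium flux through KCNK3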
KCNQ1 inh: inhibitors of human KCNQ1 channel, primary screen, cell-based, thallium flux, high-throughput; CHO-K1 KCNQ1, FluxOR thallium flux fluorescence; hits give high values; 1.3% of 310,000 active; AID 2642, 2010; B-score at 10 µM; Potassium voltage-gated channel subfamily KQT member 1 (Homo sapiens), P51787;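 active means compounds whose thallium flux B-score, printed positive for inhibition, exceeds three library SD while starting fluorescence stays within three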;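 further: channel opened by potassium depolarization with thallium stimulus after 20 min compound exposure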
Target sequence (P51787 whole entry, looked up): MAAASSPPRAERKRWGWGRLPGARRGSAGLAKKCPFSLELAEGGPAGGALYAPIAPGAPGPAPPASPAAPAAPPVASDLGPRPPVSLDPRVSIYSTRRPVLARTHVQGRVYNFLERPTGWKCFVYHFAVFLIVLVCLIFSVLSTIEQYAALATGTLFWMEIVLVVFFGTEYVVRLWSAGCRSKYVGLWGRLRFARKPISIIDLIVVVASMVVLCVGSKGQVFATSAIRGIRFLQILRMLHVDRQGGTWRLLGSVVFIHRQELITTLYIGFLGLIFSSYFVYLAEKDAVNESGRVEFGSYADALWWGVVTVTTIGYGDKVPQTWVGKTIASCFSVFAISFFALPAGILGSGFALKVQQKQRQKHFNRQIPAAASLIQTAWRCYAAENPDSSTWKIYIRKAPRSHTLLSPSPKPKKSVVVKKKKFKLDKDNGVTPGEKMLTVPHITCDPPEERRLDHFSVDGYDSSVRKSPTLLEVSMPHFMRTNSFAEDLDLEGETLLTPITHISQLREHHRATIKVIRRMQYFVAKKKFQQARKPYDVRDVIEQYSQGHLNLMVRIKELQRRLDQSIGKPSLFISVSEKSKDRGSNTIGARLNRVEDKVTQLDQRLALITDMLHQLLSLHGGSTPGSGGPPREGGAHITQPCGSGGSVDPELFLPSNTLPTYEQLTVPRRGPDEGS
KCNK9 inh: KCNK9 potassium channel inhibitors, primary screen, HEK293 cells, thallium flux. Potassium channel subfamily K member 9 (Homo sapiens), Q9NPC2. FluxOR thallium flux fluorescence; hits give low values. B-score at 10 µM. 1.2% of 310,000 active. AID 488922, 2010;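 active means ratio B-score over 3 SD below the library mean, with starting fluorescence within 5 SD of its mean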;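 further: negative B-score means less thallium flux so channel inhibition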
hERG protect: hERG rescue from dofetilide block, primary screen, cell-based, CHO-hERG, FluxOR thallium flux, dofetilide IC70; Voltage-gated inwardly rectifying potassium channel KCNH2 (Homo sapiens), Q12809; dofetilide IC70 present; activation (rescue from dofetilide block), less the hit threshold, % at 10 µM; 0.51% of 310,000 active; AID 1511, 2009;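 active means activation above the mean of controls blocked by dofetilide plus 5 SD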;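 further: thallium influx through hERG after potassium depolarization seen as dye fluorescence rise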
KCNQ1 act: potentiators or activators of KCNQ1 channel, primary screen, cell-based, thallium flux, high-throughput. Potassium voltage-gated channel subfamily KQT member 1 (Homo sapiens), P51787. CHO-K1 KCNQ1, thallium flux FluxOR fluorescence; hits give high values. B-score at 10 µM. 0.35% of 310,000 active;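 active means fluorescence ratio B-score, a plate-corrected score, at least three library SD, with initial intensity B-score within 5 SD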
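assay system = KCNQ1-transfected CHO-K1 cells | medium = assay buffer with matched DMSO | probe or stimulus = depolarizing K+/Tl+ stimulus, K2SO4 and Tl2SO4 each 12.5 mM in 5x stock | dosing = single dose | incubation = dye 90 min, compound 20 min, room temperature | detection = kinetic FluxOR fluorescence, 10 s baseline plus 110 s post-stimulus | evaluation = ratio B score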
Numbers without * were called inactive; i = inactive; x = not tested or not shown.

SMILES | KCNK3 block | KCNQ1 inh | KCNK9 inh | hERG protect | KCNQ1 act
CCCCCCc1nc2c(=O)[nH]c3ccccc3c2o1 | i | i | i | 6.2* | i
CCOC(=O)C1(CC2CC2)CCN(Cc2cnc(-c3ccc(OC)cc3)nc2)CC1 | i | i | i | -6.9 | i
CCCCOC(=S)NC(=O)c1sc2ccccc2c1Cl | i | i | i | 31.2* | 53*
O=C1CC(c2ccccc2Cl)=NN(c2ncnc3ccccc23)C1=O | i | i | i | -14.4 | i
COCCN(CC(=O)Nc1cccc(C)c1C)C(=O)C1CCN(S(=O)(=O)c2ccccc2)CC1 | i | x | x | x | x
CCCCN(CC)C(=O)CSc1nc2c(sc(=S)n2-c2ccc(OCC)cc2)c(=O)[nH]1 | i | 8* | i | -19.2 | i
O=C(CNc1cccc([N+](=O)[O-])c1)N/N=C/c1ccc(F)cc1 | i | i | i | 9.9* | i
O=C(CCCC(=O)Nc1cccc(Br)c1)N/N=C/c1cc([N+](=O)[O-])ccc1O | i | 7* | i | -9.0 | i
COc1cc(C=C(c2nc3ccccc3s2)c2nc3ccccc3s2)ccc1O | i | 6* | i | -14.4 | i
COC(=O)C1=C(Nc2ccccc2NS(=O)(=O)c2ccc(C(F)(F)F)cc2Cl)CSC1 | i | 6* | i | -11.2 | i
CN(/N=C/c1cc(Br)cc(Br)c1O)c1cccc(C(F)(F)F)n1 | i | i | -7.14* | -8.1 | i
CCC(CC)C(=O)NC12CC3CC(CC(C3)C1)C2 | i | i | i | -2.6 | i
CCOC(=O)c1ccc(N2C(=O)c3n[nH]c(C)c3C2c2ccc(O)cc2)cc1 (stereo unspecified) | i | i | -7.07* | -5.8 | i
CCOC(=O)CC(=O)CSc1nc2c(sc(=S)n2-c2ccc(OCC)cc2)c(=O)[nH]1 | i | i | i | -9.1 | i
O=C(CCC(=O)c1ccc(Cl)cc1)OCC(=O)c1ccccc1 | i | i | i | 8.9* | i
CCCn1c(C)cc(C(=O)COC(=O)c2cc(S(=O)(=O)NCC(C)C)c(Cl)cc2Cl)c1C | i | i | -6.99* | -8.8 | i
CCCn1c2ccccc2c2cnn(CC(=O)NCCCN3CCN(c4ccccc4)CC3)c(=O)c21 | i | i | i | -15.2 | i
Cn1cc(CNC(=O)c2cc(COc3ccc4c(c3)CCCC4)on2)cn1 | i | i | i | -11.6 | i
Cc1c(Cl)cc(C(C)C)c(O)c1CN1CCOCC1 | i | x | x | x | x
CCCCN=C(NNc1ccc(Br)cc1)C(=O)OCC | i | i | -7.57* | -5.8 | i
COc1ccccc1N1C(=S)NC2CS(=O)(=O)CC21 (stereo unspecified) | i | i | i | -8.1 | i
Oc1ccccc1/C=N/n1c(COc2ccccc2)n[nH]c1=S | i | i | i | -14.9 | i
Cc1cc(C)n(/C(=C\N(C)C)C(=O)c2ccc(Cl)cc2)n1 | i | i | i | 5.6* | i
CC1CCN(CCOc2cccc(Br)c2)CC1 | i | i | i | -3.0 | i
O=C(O)CSc1nc2ccccc2c(=O)[nH]1 | i | i | i | -8.2 | i
Cc1ccc(/C=N/NC(=O)c2ccccc2OCc2ccc(F)cc2)o1 | i | i | i | -6.1 | i
COc1ccccc1-c1nnc(SCC(=O)Nc2nc(-c3ccccc3)cs2)n1C | i | i | i | 6.1* | i
Cc1cc(C)c2c(=N)c3ccccc3n(CCCCCCCCn3c4ccccc4c(=N)c4c(C)cc(C)nc43)c2n1 | -10.4* | x | x | x | x
CC1=CC2C(C3C=CC2(C)C(=O)C3(C)O)C(C)(O)C1=O (stereo unspecified) | i | x | x | x | x
Cc1ccc(S(=O)(=O)N(Cc2ccc(F)cc2)Cc2ccco2)cc1 | i | 6* | i | -5.6 | i
